The values that follow come from ChEMBL document CHEMBL2331520, “Synthesis, surface tension properties and antibacterial activities of amphiphilic D-galactopyranose derivatives” (Eur J Med Chem, 2013).

One data set has as its system Dickeya chrysanthemi. Briefly: Antibacterial activity against Erwinia chrysanthemi EC3937 assessed as growth inhibition at 30 degC after 24 hrs by liquid broth dilution method. The note with it: EC3937, 24 h. In kind it is functional. The essentials:
(§1)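 Strains kept at -80 °C in LB broth with 20% glycerol and grown from 1% (v/v) stock in nutritive broth (yeast extract 1 g/L, meat extract 2 g/L, peptone 5 g/L, NaCl 5 g/L) at 30 °C. Overnight culture adjusted to 0.5 McFarland (~1.5 × 10⁸ cfu/mL). Compound stock 1 g/L in DMSO, serially diluted in broth 1:2 to 1:512, mixed 1:1 with inoculum. Incubation 24 h, 150 rpm, 30 °C. OD600 read; MIC = lowest concentration with no OD increase in all replicates versus negative control.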
A general note: In broth dilution the organism is exposed to a series of concentrations in liquid medium.

The subject of another data set is Citrobacter freundii. In words: Antibacterial activity against Citrobacter freundii ATCC 6750 assessed as growth inhibition at 30 degC after 24 hrs by liquid broth dilution method. Format: functional. The note with it: ATCC 6750, 24 h. Summed up: as §1
The test system of data set [1] is Mycolicibacterium smegmatis. Briefly: Antibacterial activity against Mycobacterium smegmatis CIP 73.26 assessed as growth inhibition at 37 degC after 24 hrs by liquid broth dilution method. Format: functional. The conditions noted are these: CIP 73.26, 24 h. Summed up: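 Inoculum at 0.5 McFarland (~1.5 × 10⁸ cfu/mL). DMSO stock (1 g/L) serially diluted in the same medium 1:2 to 1:512. Shaken 24 h at 150 rpm, 37 °C. MIC = lowest concentration with no OD600 rise in any replicate versus negative control.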

Data set [2] concerns Geobacillus stearothermophilus. Briefly: Antibacterial activity against Bacillus stearothermophilus ATTC 12980 assessed as growth inhibition at 30 degC after 24 hrs by liquid broth dilution method. The note with it: ATTC 12980, 24 h. In kind it is functional. Summed up: as §1
The test system of another data set is Staphylococcus aureus. In words: Antibacterial activity against Staphylococcus aureus subsp aureus CIP 53.154 assessed as growth inhibition at 30 degC after 24 hrs by liquid broth dilution method. Format: functional. The note with it: CIP 53.154, 24 h. The essentials: as §1
The next data set concerns Pseudomonas aeruginosa. Briefly: Antibacterial activity against Pseudomonas aeruginosa CIP A22 assessed as growth inhibition at 30 degC after 24 hrs by liquid broth dilution method. In kind it is functional. The conditions noted are these: CIP A22, 24 h. Summed up: as §1
Data set [3] in a line: Gamma critical micelle concentration of the compound by wilhelmy method. Format: physicochemical. The essentials:
(§2)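 Wilhelmy plate method at 293 K. Concentrated solution added stepwise from a syringe into ultrapure water, stirred gently 30 s after each addition, then equilibrium surface tension read. Each value is the mean of at least three measurements (SD within ±1.5% of mean). Transducer precision 0.1 mN/m; platinum plate flame-cleaned. Surface tension plotted against molar concentration to give CMC and γCMC.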

The test system of a further data set is Escherichia coli. In words: Antibacterial activity against Escherichia coli ATCC 10536 assessed as growth inhibition at 30 degC after 24 hrs by liquid broth dilution method. Format: functional. The note with it: ATCC 10536, 24 h. Summed up: as §1
The nature of data set [4]: Critical micelle concentration of the compound by wilhelmy method. In kind it is physicochemical. The essentials:
as §2

A further data set relates to Enterobacter cloacae. In words: Antibacterial activity against Enterobacter cloacae ATCC 13047 assessed as growth inhibition at 30 degC after 24 hrs by liquid broth dilution method. The note with it: ATCC 13047, 24 h. Format: functional. The essentials:
as §1

A further data set concerns Micrococcus luteus. Briefly: Antibacterial activity against Micrococcus luteus CIP 53.45 assessed as growth inhibition at 30 degC after 24 hrs by liquid broth dilution method. In kind it is functional. The conditions noted are these: CIP 53.45, 24 h. The essentials: as §1
In the next data set the test system is Sinorhizobium meliloti. In words: Antibacterial activity against Sinorhizobium meliloti Rm1021 assessed as growth inhibition at 30 degC after 24 hrs by liquid broth dilution method. In kind it is functional. The conditions noted are these: Rm1021, 24 h. Summed up: as §1

A value given as a limit tells only on which side of the number the result lay.

As a reminder, the MIC is the lowest concentration found to suppress growth. As to `CCCCCCCCOC[C@H]1O[C@H](O)[C@H](O)[C@@H](O)[C@H]1O`, the MIC (with Dickeya chrysanthemi; in the data set with Citrobacter freundii; in data set [1]; in [2]; in the data set with Staphylococcus aureus; in the data set on Pseudomonas aeruginosa) was no less than 250 mg/L throughout. In addition, the MIC in the data set with Escherichia coli, in the data set with Enterobacter cloacae, in the data set on Micrococcus luteus and with Sinorhizobium meliloti was no less than 250 mg/L throughout. The same molecule gave a gammaCMC in data set [3] of 28 mN/meter. Moreover, in data set [4], the CMC turned out to be 12 mmol/L.
